Experimental findings from ChEMBL document CHEMBL3769396 (J Med Chem, 2016) are described below.

For test [1], the target named is T1, Histone deacetylase 1 (Homo sapiens, UniProt Q13547). In words: Inhibition of human HDAC1 using (Z-(Ac)Lys-AMC) as substrate after 90 mins by fluorescence analysis.
The target in test [2] is T2, Protein deacetylase HDAC6 (Homo sapiens, UniProt Q9UBN7).
T2 sequence (Q9UBN7 whole entry): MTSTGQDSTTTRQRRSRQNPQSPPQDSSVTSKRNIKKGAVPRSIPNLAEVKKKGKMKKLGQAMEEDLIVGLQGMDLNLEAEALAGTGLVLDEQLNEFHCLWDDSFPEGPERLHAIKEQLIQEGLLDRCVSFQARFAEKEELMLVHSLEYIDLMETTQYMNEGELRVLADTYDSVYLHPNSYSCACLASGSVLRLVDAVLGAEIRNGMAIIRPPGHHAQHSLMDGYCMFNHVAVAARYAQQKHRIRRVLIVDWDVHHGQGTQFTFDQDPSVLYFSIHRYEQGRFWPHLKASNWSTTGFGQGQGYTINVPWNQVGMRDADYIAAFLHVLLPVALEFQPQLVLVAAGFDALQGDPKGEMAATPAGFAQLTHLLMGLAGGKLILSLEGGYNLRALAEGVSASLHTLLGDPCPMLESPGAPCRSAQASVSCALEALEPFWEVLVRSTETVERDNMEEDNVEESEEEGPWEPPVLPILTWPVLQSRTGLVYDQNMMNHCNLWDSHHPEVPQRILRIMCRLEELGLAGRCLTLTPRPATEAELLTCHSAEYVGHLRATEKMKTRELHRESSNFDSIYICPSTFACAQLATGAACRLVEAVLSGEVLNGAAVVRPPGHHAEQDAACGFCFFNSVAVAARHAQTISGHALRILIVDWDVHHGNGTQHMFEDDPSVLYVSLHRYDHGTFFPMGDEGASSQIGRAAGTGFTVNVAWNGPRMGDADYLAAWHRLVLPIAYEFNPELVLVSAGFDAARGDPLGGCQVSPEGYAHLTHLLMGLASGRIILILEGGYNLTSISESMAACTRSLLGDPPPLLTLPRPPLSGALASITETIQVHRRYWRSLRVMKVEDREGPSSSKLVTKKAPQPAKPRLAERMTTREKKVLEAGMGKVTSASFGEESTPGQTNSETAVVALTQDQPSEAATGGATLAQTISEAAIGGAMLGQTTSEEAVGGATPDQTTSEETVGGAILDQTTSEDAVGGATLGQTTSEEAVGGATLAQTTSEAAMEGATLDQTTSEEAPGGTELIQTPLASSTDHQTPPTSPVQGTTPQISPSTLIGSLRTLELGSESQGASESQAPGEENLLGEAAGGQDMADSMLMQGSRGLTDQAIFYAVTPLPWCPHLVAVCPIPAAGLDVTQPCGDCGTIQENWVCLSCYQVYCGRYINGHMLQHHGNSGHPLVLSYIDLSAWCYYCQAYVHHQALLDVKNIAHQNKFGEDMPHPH
In words: Inhibition of human HDAC6 using (Z-(Ac)Lys-AMC) as substrate after 90 mins by fluorescence analysis.

The target of a further test is T3, Histone deacetylase 8 (Homo sapiens, UniProt Q9BY41).
T3 sequence (Q9BY41 whole entry): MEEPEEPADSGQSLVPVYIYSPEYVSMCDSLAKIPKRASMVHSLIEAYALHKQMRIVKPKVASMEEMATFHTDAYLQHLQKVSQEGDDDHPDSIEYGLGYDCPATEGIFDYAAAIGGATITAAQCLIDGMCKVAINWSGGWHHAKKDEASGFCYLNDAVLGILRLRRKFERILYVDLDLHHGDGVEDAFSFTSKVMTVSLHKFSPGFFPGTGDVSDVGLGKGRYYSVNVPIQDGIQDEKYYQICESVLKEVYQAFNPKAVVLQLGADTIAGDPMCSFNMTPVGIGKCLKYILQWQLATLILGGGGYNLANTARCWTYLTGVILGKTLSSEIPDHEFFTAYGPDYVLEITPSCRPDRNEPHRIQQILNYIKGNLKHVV
In words: Inhibition of human HDAC8 using Z-L-Lys([…]-trifluoroacetyl)-AMC as substrate after 90 mins by fluorescence analysis.

The nature of test [3]: Cytotoxicity against human HL60 cells after 72 hrs by cell titre 96 aqueous cell proliferation assay. The format is functional, HL-60. A digest of the protocol:
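HL60 cells, 5000/well in RPMI with 10% FBS, 2 mM L-glutamine and penicillin/streptomycin, treated with a range of concentrations (0.05% DMSO control) for 72 h. MTS/PMS (20:1) was then added and A490 read after 2-4 h, with the cell-free background subtracted. GI50 is the concentration giving 50% viable cells; triplicates, mean of at least two experiments.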

Test [4] has as its target T1, Histone deacetylase 1. In words: Inhibition of human HDAC1 at 10 uM using (Z-(Ac)Lys-AMC) as substrate after 90 mins by fluorescence analysis.
The species named for the next test is Homo sapiens. Description: Selectivity ratio of IC50 for class1 HDAC (unknown origin) to IC50 for HDAC6 (unknown origin). The method in brief: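 Ratio of IC50 HDAC1 (or HDAC8) to IC50 HDAC6. Human recombinant HDAC1/6 were run in Tris-HCl pH 8.0 with NaCl, KCl, MgCl2 and BSA, using ZMAL substrate. HDAC8 was run in KH2PO4/Tris pH 7.5 with Z-L-Lys(ε-trifluoroacetyl)-AMC. All: 90 min at 37 °C, then TSA/trypsin stop for 30 min, fluorescence ex 390/em 460 nm. IC50 is the mean of at least two experiments.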

Test [5] concerns the target T4, Histone deacetylase 8 (Homo sapiens) (UniProt Q9BY41).
T4 sequence (whole entry): T3 sequence (Q9BY41 whole entry)
Description: Inhibition of human HDAC8 at 100 uM using Z-L-Lys([…]-trifluoroacetyl)-AMC as substrate after 90 mins by fluorescence analysis.

T1 sequence (Q13547 whole entry): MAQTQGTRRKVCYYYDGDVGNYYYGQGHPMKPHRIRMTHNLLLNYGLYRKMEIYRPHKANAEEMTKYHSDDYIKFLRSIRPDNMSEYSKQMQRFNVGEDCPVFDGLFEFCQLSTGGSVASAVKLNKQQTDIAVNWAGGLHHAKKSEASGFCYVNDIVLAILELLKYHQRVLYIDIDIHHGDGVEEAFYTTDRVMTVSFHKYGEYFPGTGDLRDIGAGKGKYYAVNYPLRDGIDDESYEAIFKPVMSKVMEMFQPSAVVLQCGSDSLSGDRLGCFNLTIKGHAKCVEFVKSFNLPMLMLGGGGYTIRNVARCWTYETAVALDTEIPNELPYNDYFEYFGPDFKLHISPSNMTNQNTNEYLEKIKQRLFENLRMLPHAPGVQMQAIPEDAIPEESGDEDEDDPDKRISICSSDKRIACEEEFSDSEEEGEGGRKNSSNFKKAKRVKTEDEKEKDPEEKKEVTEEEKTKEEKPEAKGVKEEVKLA

The IC50 is the concentration that gives 50% inhibition. Read a high IC50 as a need for much substance. Regarding `O=C(NO)c1csc(C(c2ccccc2)c2ccccc2)n1`, the values for the IC50 (at Histone deacetylase 1 [1]; in test [2]; against Histone deacetylase 8) were 47.7 µM, 3.69 µM and 12.9 µM, respectively.
The term GI50 denotes the concentration at which growth is held to half of that of the control. Low readings indicate greater sensitivity of the cells, high ones lower sensitivity of the cells. As for `COc1ccc(-c2nc(C(=O)NO)co2)cc1`, the results for the IC50 (against Histone deacetylase 1 [1]; in test [2]; on Histone deacetylase 8) were 32.9 µM, 0.195 µM and 50.9 µM, respectively. The compound further had a GI50 in test [3] (Homo sapiens, HL-60, 72 h) of 29.2 µM.
`O=C(CCCCCCC(=O)Nc1ccccc1)NO` [VORINOSTAT] yielded a GI50 in test [3] of 0.08 µM.
For `O=C(NO)c1csc(-c2ccc(Br)cc2)n1`, the IC50 on Histone deacetylase 1 [1] was 17.5 µM; in test [2] it was 1.06 µM; against Histone deacetylase 8, 36.4 µM. Moreover, growth in test [3] (Homo sapiens, HL-60, 72 h) was halved (GI50) at 11.1 µM.
On to `O=C(NO)c1coc(-c2cccs2)n1`, for which the results for the IC50 (against Histone deacetylase 1 [1]; in test [2]; on Histone deacetylase 8) were 36.5 µM, 0.311 µM and 8.13 µM, respectively.
In test [3] (Homo sapiens, HL-60, 72 h), `O=C(NO)c1coc(-c2ccc(Br)cc2)n1` returned a GI50 of 10.2 µM.
With `O=C(NO)c1coc(-c2cccc(-c3ccccc3)c2)n1`, the IC50 against Histone deacetylase 1 [1] amounted to 19.1 µM; in test [2] it was 0.5 µM; against Histone deacetylase 8 it was 10.1 µM.
Turning to `O=C(NO)c1coc(C(c2ccccc2)c2ccccc2)n1`, the IC50 on Histone deacetylase 1 [1] was found to be 93.9 µM; in test [2], 9.37 µM; against Histone deacetylase 8, 2.7 µM.
As usually defined, the inhibition is the relative decrease from the control value, in per cent. Low readings indicate a response near the control, high ones a response far below the control. In test [2], `O=C(NO)c1csc(-c2cccnc2)n1` had an IC50 of 0.3 µM. The same compound displayed an inhibition against Histone deacetylase 1 [4] of 36%.
Turning to `Cc1ccc(-c2nc(C(=O)NO)co2)cc1`, the values for the IC50 (on Histone deacetylase 1 [1]; in test [2]; at Histone deacetylase 8) were 40.1 µM, 0.313 µM and 33.9 µM, respectively.
Turning to `O=C(NO)c1coc(-c2ccccc2Br)n1`, the IC50 on Histone deacetylase 1 [1] came to 22.6 µM; in test [2], 2.18 µM; at Histone deacetylase 8, 20.2 µM.
With `O=C(NO)c1csc(-c2cnccn2)n1`, the IC50 against Histone deacetylase 1 [1] worked out at 82.2 µM; in test [2], 8.85 µM; on Histone deacetylase 8, 61.4 µM.
With `COc1ccc2cc(-c3nc(C(=O)NO)co3)ccc2c1`, the figures for the IC50 (against Histone deacetylase 1 [1]; in test [2]; against Histone deacetylase 8) were 22.5 µM, 0.182 µM and 29.1 µM, respectively.
For `O=C(NO)c1coc(-c2ccc(Cl)cc2)n1`, the values for the IC50 (on Histone deacetylase 1 [1]; in test [2]; on Histone deacetylase 8) were 19.6 µM, 0.081 µM and 30.8 µM, respectively.
Take `O=C(NO)c1coc(-c2ccccc2)n1`: the IC50 against Histone deacetylase 1 [1] turned out to be 29.9 µM; in test [2], 0.27 µM; against Histone deacetylase 8, 41.9 µM. In addition, in test [3] (Homo sapiens, HL-60, 72 h), it took 44.1 µM to inhibit growth by half (GI50).
For the compound `O=C(CCCCCCNC(=O)c1cnc(N(c2ccccc2)c2ccccc2)nc1)NO`, in the test filed under Homo sapiens, the Ratio IC50 worked out at 10.
For `O=C(NO)c1noc(-c2ccccc2)n1`, the IC50 against Histone deacetylase 1 [1] was determined as 25 µM; in test [2], 0.112 µM; at Histone deacetylase 8, 38.5 µM.
On to `O=C(NO)c1coc(-c2ccc3ccccc3c2)n1`, for which the IC50 against Histone deacetylase 1 [1] was found to be 12.2 µM; in test [2], 0.089 µM; against Histone deacetylase 8, 26.2 µM. Also, it took 6.3 µM to inhibit growth in test [3] (Homo sapiens, HL-60, 72 h) by half (GI50).
In the case of `O=C(NO)c1noc(-c2ccc(-c3ccccc3)cc2)n1`, the IC50 against Histone deacetylase 1 [1] is 14.9 µM; in test [2], 1.31 µM. For the same compound, the inhibition in test [5] turned out to be 62%.
For `O=C(NO)c1csc(Cc2ccccc2)n1`, the IC50 against Histone deacetylase 1 [1] came to 83.6 µM; in test [2], 2.54 µM; against Histone deacetylase 8 it was 35 µM.
On to `O=C(NO)c1noc(-c2ccc(Br)cc2)n1`, for which the figures for the IC50 (on Histone deacetylase 1 [1]; in test [2]; against Histone deacetylase 8) were 33.5 µM, 2.77 µM and 20 µM, respectively.
Turning to `O=C(NO)c1coc(-c2ccc(F)cc2)n1`, the IC50 against Histone deacetylase 1 [1] turned out to be 23.7 µM; in test [2], 0.11 µM; against Histone deacetylase 8, 43.3 µM. For the same compound, the GI50 in test [3] (Homo sapiens, HL-60, 72 h) is 30.1 µM.
For the compound `O=C(NO)c1csc(-c2ccccc2)n1`, the IC50 turned out to be 10.3 µM against Histone deacetylase 1 [1], 1.91 µM in test [2] and 12.1 µM on Histone deacetylase 8.
On to `O=C(NO)c1coc(-c2ccc(-c3ccccc3)cc2)n1`, for which the IC50 at Histone deacetylase 1 [1] came out at 29.5 µM; in test [2], 0.089 µM; against Histone deacetylase 8, 27.3 µM. Also, growth in test [3] (Homo sapiens, HL-60, 72 h) was halved (GI50) at 5.6 µM.
